Test [1] has as its target T1, Phospholipase A and acyltransferase 2 (Homo sapiens, UniProt Q9NWW9).
T1 sequence (Q9NWW9 whole entry): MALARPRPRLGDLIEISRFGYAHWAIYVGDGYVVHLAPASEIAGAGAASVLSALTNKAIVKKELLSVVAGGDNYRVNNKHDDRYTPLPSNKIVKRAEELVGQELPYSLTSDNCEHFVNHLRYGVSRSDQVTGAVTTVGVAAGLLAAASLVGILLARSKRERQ
Nature of the test: Inhibition of full-length C-terminal FLAG-tagged human PLAAT2 expressed in HEK293T cell lysate preincubated for 30 mins followed by MB064 addition and measured after 20 mins by SDS-PAGE based ABPP analysis. In a few lines: (§1)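 Dose–response competitive ABPP on cytosol only, from HEK293T overexpressing FLAG-tagged PLAAT. Inhibitor 30 min rt, then MB064 20 min rt. PLAAT2 0.25 μg/μL with 250 nM probe; PLAAT3 0.5 μg/μL with 250 nM; PLAAT4 and PLAAT5 1 μg/μL with 500 nM. Fluorescence normalized to Coomassie. IC50 from curves, reported as pIC50 ± SEM, n = 3.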

Test [2] addresses T2, Phospholipase A and acyltransferase 5 (Homo sapiens, UniProt Q96KN8).
T2 sequence (Q96KN8 whole entry): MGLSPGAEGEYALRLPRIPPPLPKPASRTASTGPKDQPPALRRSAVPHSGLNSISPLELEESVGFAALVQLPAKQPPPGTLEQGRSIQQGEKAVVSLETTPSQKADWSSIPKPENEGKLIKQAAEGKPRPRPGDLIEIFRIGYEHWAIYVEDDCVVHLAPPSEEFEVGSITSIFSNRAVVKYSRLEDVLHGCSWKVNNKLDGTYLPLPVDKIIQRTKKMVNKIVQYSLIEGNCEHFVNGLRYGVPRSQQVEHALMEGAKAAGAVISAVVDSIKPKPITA
Nature of the test: Inhibition of full-length C-terminal FLAG-tagged human PLAAT5 expressed in HEK293T cell lysate preincubated for 30 mins followed by MB064 addition and measured after 20 mins by SDS-PAGE based ABPP analysis. In a few lines: as §1

pIC50: −log10 of the molar value.

In the case of `O=C(CCCc1ccccc1)C(=O)NCCc1ccc(Oc2ccc(C(F)(F)F)cn2)cc1`, the negative logarithm of the IC50 (pIC50) in test [1] was 6.80.

For `O=C(CCc1ccc(Cl)cc1)C(=O)NCCc1ccccc1`, the pIC50 in test [2] is 6.40; in test [1] it was 6.20.

Values taken from BindingDB's records for doi:10.1021/acs.jmedchem.0c00522 (Leiden University & Oncode Institute, 2020).
